Consider 7 compounds from ChEMBL document CHEMBL2073777, “Characterization of ochratoxin A transport by human organic anion transporters” (Life Sci, 2001).

Each structure is given as a SMILES string.

Holding throughout (type): functional, cell-based
For series [1], the target named is T1, Organic anion transporter 3 (Homo sapiens, UniProt Q8TCC7).
T1 sequence (Q8TCC7 whole entry): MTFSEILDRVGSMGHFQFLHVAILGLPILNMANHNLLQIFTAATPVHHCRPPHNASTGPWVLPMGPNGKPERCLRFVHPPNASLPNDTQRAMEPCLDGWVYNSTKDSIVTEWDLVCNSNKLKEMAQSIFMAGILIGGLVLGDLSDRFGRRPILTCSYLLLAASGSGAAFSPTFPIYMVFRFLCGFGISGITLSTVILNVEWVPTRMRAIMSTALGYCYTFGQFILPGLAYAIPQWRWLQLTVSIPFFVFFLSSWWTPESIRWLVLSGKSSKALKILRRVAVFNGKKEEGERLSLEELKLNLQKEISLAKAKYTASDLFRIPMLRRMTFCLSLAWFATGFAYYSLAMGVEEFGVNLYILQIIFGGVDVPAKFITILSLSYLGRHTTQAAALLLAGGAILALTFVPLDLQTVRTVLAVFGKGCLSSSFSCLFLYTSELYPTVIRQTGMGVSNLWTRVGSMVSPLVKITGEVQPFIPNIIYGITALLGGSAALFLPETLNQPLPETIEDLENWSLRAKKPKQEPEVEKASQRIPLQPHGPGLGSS
As to the kind of experiment: TP_TRANSPORTER: inhibition of Ochratoxin A uptake in OAT3-expressing S2 cells.

In series [2] the target is T1, Organic anion transporter 3. The series can be described thus: TP_TRANSPORTER: inhibition of Ochratoxin A uptake (OTA: 1 uM, Indomethacin: 200 uM) in OAT3-expressing S2 cells. To be noted: mouse, s2, 200 µM. Summed up: (§1)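 Mouse proximal tubule second-segment (S2) cells stably expressing human OAT1 or OAT3. Uptake of [³H]-labelled ochratoxin A was measured with and without added OAT substrates as inhibitors.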

Series [3] deals with T2, Solute carrier family 22 member 6 (Homo sapiens, UniProt Q4U2R8).
T2 sequence (Q4U2R8 whole entry): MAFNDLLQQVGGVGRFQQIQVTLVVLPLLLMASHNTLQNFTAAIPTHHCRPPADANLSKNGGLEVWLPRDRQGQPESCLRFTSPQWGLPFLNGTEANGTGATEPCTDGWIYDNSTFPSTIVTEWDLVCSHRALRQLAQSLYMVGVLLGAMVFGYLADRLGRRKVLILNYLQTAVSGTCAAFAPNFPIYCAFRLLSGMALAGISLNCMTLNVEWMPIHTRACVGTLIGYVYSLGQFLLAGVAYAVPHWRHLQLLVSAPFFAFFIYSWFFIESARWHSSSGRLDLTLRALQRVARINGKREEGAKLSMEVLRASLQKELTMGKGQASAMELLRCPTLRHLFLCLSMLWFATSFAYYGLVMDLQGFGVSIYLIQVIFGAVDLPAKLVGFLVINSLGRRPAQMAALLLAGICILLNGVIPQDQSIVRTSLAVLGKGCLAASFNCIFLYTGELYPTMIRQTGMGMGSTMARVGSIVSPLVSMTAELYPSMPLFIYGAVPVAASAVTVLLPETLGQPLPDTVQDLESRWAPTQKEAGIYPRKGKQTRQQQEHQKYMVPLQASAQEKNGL
As to the kind of experiment: TP_TRANSPORTER: inhibition of Ochratoxin A uptake (OTA: 1 uM, Indomethacin: 200 uM) in OAT1-expressing S2 cells. The note with it: mouse, s2, 200 µM. Summed up: as §1

Series [4] deals with T1, Organic anion transporter 3. As to the kind of experiment: TP_TRANSPORTER: inhibition of Ochratoxin A uptake (OTA: 1 uM, Aspartame: 200 uM) in OAT3-expressing S2 cells. To be noted: s2, 200 µM. The procedure, abridged:
as §1

The target of series [5] is T2, Solute carrier family 22 member 6. The series can be described thus: TP_TRANSPORTER: inhibition of Ochratoxin A uptake (OTA: 1 uM, Aspartame: 200 uM) in OAT1-expressing S2 cells. The note with it: s2, 200 µM. The procedure, abridged:
as §1

For series [6], the target named is T3, OAT3 (Organic anion transporter 3) (Homo sapiens, UniProt Q8TCC7).
T3 sequence (Q8TCC7 whole entry): T1 sequence (Q8TCC7 whole entry)
As to the kind of experiment: TP_TRANSPORTER: uptake in OAT3-expressing S2 cells. To be noted: mouse, S2 cells that express OAT3. Summed up:
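S2 proximal tubule cells from mice stably expressing human OAT3. [³H]-ochratoxin A uptake was followed over time and concentration, and the apparent Km was taken from the saturable uptake.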

Series [7] concerns the target T1, Organic anion transporter 3. As to the kind of experiment: TP_TRANSPORTER: inhibition of Ochratoxin A uptake (OTA: 1 uM, PCG: 200 uM) in OAT3-expressing S2 cells. To be noted: mouse, s2, 200 µM. Summed up:
as §1

`CC1=C2C(=CO[C@H](C)[C@H]2C)C(O)=C(C(=O)O)C1=O` [CITRININ] came in with a Ki in series [1] of 15.4 µM.

For `COc1ccc2c(c1)c(CC(=O)O)c(C)n2C(=O)c1ccc(Cl)cc1` [INDOMETHACIN], the Activity entry is “inhibitor [(at a rough estimate) 15 % of control]” in series [2] and “inhibitor [(at a rough estimate) 25 % of control]” in series [3].

Regarding `CN1C(C(=O)Nc2ccccn2)=C(O)c2ccccc2S1(=O)=O` [PIROXICAM], the Ki in series [1] was found to be 4.88 µM.

On to `COC(=O)[C@H](Cc1ccccc1)NC(=O)[C@@H](N)CC(=O)O`, for which the Activity entry in series [4] and in series [5] was “is not an inhibitor [-]” in each case.

`C[C@@H]1Cc2c(Cl)cc(C(=O)N[C@@H](Cc3ccccc3)C(=O)O)c(O)c2C(=O)O1` [3R14S-OCHRATOXIN A]: in series [6], the Km was 0.75 µM.

In turn, `CCCCCCCC(=O)O` [OCTANOIC ACID] had a Ki in series [1] of 8.6 µM.

Take `CC1(C)S[C@@H]2[C@H](NC(=O)Cc3ccccc3)C(=O)N2[C@H]1C(=O)O` [PENICILLIN G]: the Activity result in series [7] is “inhibitor [(at a rough estimate) 35 % of control]”.

One may read the Ki as the dissociation constant of the complex between target and ligand, obtained from inhibition or displacement. A low value points to a stronger hold on the target. Usually Km stands for the concentration of substrate that gives half-maximal velocity.
